The list is not random: actives were taken first. Their share in the collection is about 5.3%.
Beta apoptosis = blocks beta cell apoptosis. INS-1E cytokine-induced death, ATP luminescence, 48 h; percent of positive-control rescue, neutral wells zero. protection from apoptosis, % (concentration not given with the values). 0.8% of 300,000 active. AID 435005;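 active means Every replicate reaches about 75%, or at least half do and their mean reaches it too, limit read from the data; inconclusive means At least half of replicates reach the limit but their mean does not; inactive means Under half of replicates reach the limit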;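 further: higher means more ATP so stronger rescue from cytokine killing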
NALP3 yeast inh = inhibitors of NALP3 inflammasome in yeast | Yeast reconstituted NLRP3/ASC/caspase-1, beta-gal luminescence, 24 h | inhibition, % at 10 µM | 0.39% of 330,000 active;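 active means inhibition of 50% or more; inactive means inhibition below 50%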
Mdm2 MdmX PPI = inhibitors of human Mdm2/MdmX interaction; O15151+Q00987; SaOS-2 split-luciferase Mdm2/MdmX complementation, luminescence; inhibition, % at 8 µM; 3% of 330,000 active;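 active means inhibition of at least 50% at 8 µM in the primary screen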
T cruzi repl = T. cruzi replication inhibition; T. cruzi beta-gal in NIH3T3, luminescence, 90 h; inhibition, % (test concentration not listed); 1.4% of 300,000 active; AID 1885;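 active means mean inhibition across valid replicates above about 55%, limit read from the data; inconclusive means mean below that limit but half or more replicates reach it; inactive means mean below it, under half of replicates reach it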;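 further: signal also drops with host cell toxicity which is not excluded here; higher percent means less beta-gal luminescence so fewer parasites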
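Assay system: NIH/3T3 fibroblasts plus reporter T. cruzi. Amount: NIH/3T3 cells, 5,000 per well. Buffer or medium: DMEM, 2% fetal bovine serum. Doses: compound pinned at 50 nL/well, DMSO. Schedule: ≥90 h infection period, 3 h prior cell attachment. Signal: luminescent β-galactosidase signal after 60 min lysis. Read-out: parasite load inhibition, %.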
CSC inhib = blocks cancer stem cells | cancer stem cell-like cells viability, luminescence | inhibition, % at 7.5 µM | 1.1% of 300,000 active | AID 2717; in the data active means inhibition above about 75%; inconclusive means no clear call, values can overlap the other calls; tested in HMLE shEcad cells
Calb FLC = affects C. albicans growth with fluconazole; C. albicans CaCi-2 (fluconazole-resistant clinical isolate) + fluconazole, Alamar Blue growth, 48 h; growth inhibition, % (concentration not given with the values); 0.57% of 300,000 active;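 active means growth inhibition above about 58% in most replicates, limit read from the data, passing the limit was not always enough; inconclusive means exactly half the replicates above a set limit; inactive means most replicates below a set limit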;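 further: all wells also contain fluconazole at 8 µg/ml as a sub-toxic cotreatment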
Mdm2 MdmX conf = confirmation of human Mdm2/MdmX interaction inhibitors; Mdm2-MdmX binding, luminescent assay; inhibition, % at 8 µM; shares compounds with Mdm2 MdmX PPI; 55% of 10,000 active; AID 489028; in the data active means inhibition above about 40%
FLuc counter = inhibits full-length luciferase, flagging false Mdm2/MdmX hits. inhibition, % at 8 µM. 77% of 6,200 active. AID 504607. shares compounds with Mdm2 MdmX PPI. SaOS-2 full-length luciferase counterscreen, luminescence;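 active means mean inhibition at 8 µM reaching about 37%, which flags the compound as non-specific, limit read from the data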;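 further: p53-null SaOS-2 cells with luciferase driven by a doxycycline-inducible promoter; compound on cells about two nights before reading with doxycycline added after day one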
Hits are given with their value; n = inactive; u = inconclusive; x = no result shown.

SMILES	Beta apoptosis	NALP3 yeast inh	Mdm2 MdmX PPI	T cruzi repl	CSC inhib	Calb FLC	Mdm2 MdmX conf	FLuc counter
Cc1noc(C)c1CSc1nc2sc3c(c2c(=O)n1C)CCCC3	n	n	n	n	x	n	x	x
O=C(COC(=O)/C=C/c1ccccc1)Nc1ccc(Cl)cn1	n	n	n	n	x	n	x	x
O=C1C(Nc2cccc(O)c2)=C(N2CCCCC2)C(=O)c2ccccc21	x	n	n	n	x	n	x	x
C/C(=N\Nc1ccc(F)cc1F)c1ccccc1O	n	n	n	n	n	n	x	x
COc1ccccc1NC(=O)c1c(N=Cc2c(O)ccc3ccccc23)cnn1C	n	n	51.5	n	u	n	n	x
COc1cc(-c2nc3ccc(C)cn3c2Nc2ccc3c(c2)OCCO3)ccc1O	n	n	n	n	n	n	x	x
CCC(CC)c1nnc(NC(=O)c2cccc(S(=O)(=O)N3CCc4ccccc43)c2)s1	n	n	n	n	n	n	x	x
COc1ccc(NS(=O)(=O)c2ccc(C(=O)N3CCCCCC3)cc2)cc1	n	n	n	x	n	x	x	x
COc1ccc(S(=O)(=O)NCCN2CCOCC2)cc1[N+](=O)[O-]	n	n	n	n	n	n	x	x
CCCCNc1c(-c2ccc(Sc3ccc(OC)cc3)cc2)nc2cc(C)ccn12	n	n	79.6	x	n	x	n	x
CN(C)c1ccc(C(=O)OCC(=O)Nc2ccc(S(N)(=O)=O)cc2)cc1	n	n	53	n	n	n	n	x
S=c1[nH]nc(Cn2nnc3ccccc32)n1-c1ccc(Cl)cc1	n	n	n	n	n	n	x	x
Cc1cccc(CC(Cc2nc3ccccc3[nH]2)c2nc3ccccc3[nH]2)c1 (centres undefined)	n	n	75	n	n	n	n	x
O=C(N/N=C/c1cccc2ccccc12)c1cc2ccccc2o1	x	n	n	n	x	n	x	x
CCCN1CCc2c(sc(NC(=O)c3ccc(S(=O)(=O)N4CCN(C(=O)OCC)CC4)cc3)c2C(N)=O)C1	x	n	n	n	n	n	x	x
COC(=O)CNC(=O)C(NC(=O)c1ccc(Cl)cc1)C(C)C (centres undefined)	n	n	n	n	n	n	x	x
Cc1ccc(Cn2c(O)c(N=O)c3ccccc32)cc1	n	n	n	n	n	n	x	x
COc1ccc(-c2cc3c(=O)n(CC(=O)NCCCc4ccccc4)ncn3n2)cc1	n	n	n	n	x	n	x	x
CC1=CC(=C(C#N)C#N)C=C(C)N1CCN1CCN(C(=O)Nc2ccc(Cl)c(Cl)c2)CC1	n	n	n	n	n	n	x	x
O=C(Nc1ccccc1)Nc1nnc(Cc2ccc([N+](=O)[O-])cc2)s1	n	n	66	n	n	n	n	x
CC(C)(C)c1nc2ccccc2c2nnc(SCC(=O)Nc3nccs3)n12	x	n	68	n	x	n	60	50
N#CCSc1ncccc1-c1nc2ccccc2[nH]1	n	n	n	n	n	n	x	x
COc1ccc(-c2nc3ccc(C)cn3c2NCc2ccccc2)cc1SC1CCCCC1	99.4	n	52.9	62.6	n	n	n	x
Cc1csc2sc(-c3ccnc(SCC(=O)NCc4ccccc4)n3)c(C)c12	x	n	56.0	n	n	n	58.8	85.7
O=C(CN1CCN(C(=O)C2CCC2)CC1)Nc1ccc(F)cc1	n	n	n	x	n	x	x	x
SMILES	Beta apoptosis	NALP3 yeast inh	Mdm2 MdmX PPI	T cruzi repl	CSC inhib	Calb FLC	Mdm2 MdmX conf	FLuc counter
O=C(CCS(=O)(=O)c1ccccc1)Nc1nc2c(s1)COc1ccccc1-2	n	n	63	n	n	n	n	x
CC(=O)N1CCC2(CC1)C/C(=N\NC(=S)Nc1ccccc1F)c1cc(O)ccc1O2	n	n	67.4	n	n	u	n	95.9
CC(C)(C)NC(=O)C(c1ccc(-c2ccccc2)cc1)N(C[C@H]1CC[C@@H]([C@@H]2CC[C@H](CO)O2)O1)C(=O)c1ccc(C(C)(C)C)cc1 (some centres undefined)	x	x	68	x	x	x	n	x
CC(C)(O)[C@@H]1[C@@H]2C[C@@]3(CC[C@]4(C)C(CCC5[C@@]6(C)CC[C@H](O)C(C)(C)C6CC[C@]54C)[C@@H]13)C(=O)O2 (some centres undefined)	n	n	n	n	n	n	x	x
Cc1ccc(Sc2nc(-c3ccccc3)nnc2C(F)(F)F)cc1	n	n	54.0	n	x	n	n	x
CCc1n[nH]c(=S)n1/N=C/c1c(C)nn(-c2ccccc2)c1Cl	x	n	n	n	x	n	x	x
Cc1nn(C)c(C)c1S(=O)(=O)N(CC(=O)N1CCc2ccccc21)c1ccc(C(C)C)cc1	n	n	63	n	n	n	n	x
O=C1C=C(c2ccc3ncccc3c2)C[C@@H](c2ccc(Cl)cc2)C1	n	n	54	x	n	x	46	83
CCN1C2=C(C(=O)CCC2)C(c2ccc(O)cc2)C2=C1CCCC2=O	n	n	n	n	n	n	x	x
CC(C)(C)c1ccc(C(=O)Nc2ccc(NC(=O)c3ccco3)cc2)cc1	x	n	50.9	n	x	n	n	x
O=C(Nc1ccc(N2CCCCC2)cc1)c1cccnc1	n	n	n	n	n	n	x	x
NC1=NC[C@@H](Cc2ccc(O)cc2)N1CCc1cccc2ccccc12	n	n	n	n	n	n	x	x
N#CC1CCN(C(=O)c2ccc3c(Cl)c4c(nc3c2)CCCC4)CC1	n	n	52	n	n	n	n	x
CCCN(CCC)CCCOC(=O)c1ccc(Cl)cc1Cl	x	n	n	n	n	n	x	x
CC1(C)CC(=O)C(C=NCC2CCCO2)=C(O)C1 (centres undefined)	n	n	n	x	n	x	x	x
CC(OC(=O)/C=C/c1ccc2ccccc2n1)C(=O)NCc1ccccc1 (centres undefined)	n	n	54.1	n	n	n	n	x
O=C(COc1ccc(S(=O)(=O)N2CCOCC2)cc1)Nc1ccc(Cl)c(C(F)(F)F)c1	x	n	61	n	n	n	43	65
O=C1/C(=C/c2cccc(Cl)c2)SC(=S)N1CCC(=O)N1CCCCC1CCO (centres undefined)	x	n	63	n	n	n	41	39
CCOC(=O)C1CCN(CCC(=O)Nc2ccc(Br)cc2)CC1	n	n	n	n	n	n	x	x
COCCn1c(=NC(=O)c2ccc(S(=O)(=O)N3CCc4ccccc4C3)cc2)sc2cc(OC)ccc21	n	n	69	n	x	n	n	x
COCCn1c(C)cc(C(=O)CSc2nc3ccccc3s2)c1C	n	n	66	n	n	n	70	146
O=c1cc(O)c2sc(Nc3ccc(F)c(Cl)c3)nc2[nH]1	n	n	60	n	x	n	45	63
COc1ccc(/C=C/C(O)=C2/C(=O)N(C)C3(C)CC2c2ccccc2O3)cc1 (centres undefined)	n	n	72.8	n	n	n	n	x
CN1CCN(Cc2nc3ccccc3c(=O)n2Cc2nc(-c3cccc([N+](=O)[O-])c3)cs2)CC1	x	n	n	x	x	x	x	x

Compound activity from PubChem.
